# Results: article PMC11903327 (Clinical and Translational Science, 2025)
# Read-outs that look alike come from different tables or passages of the source.
# What was measured:
# [1] = assay type: in vivo, human
# pKa = assay type: physicochemical
# [2] = Phase 1 dose-escalation study, QD dosing; cited from earlier work
# [3] = single oral radiolabeled fruquintinib 5 mg; cited from earlier work
# [4] = assay type: in vivo, human; conditions: for CL/F: arithmetic mean (SD)
# How it was run: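 Healthy nonsmoking adults aged 18–55, BMI 18–29 kg/m2. Randomized fed/fasted crossover: single 5 mg oral dose fasted or 30 min after a high-fat breakfast (~800–1000 kcal, 50% fat), with ≥14-day washout. Period 3: rabeprazole 40 mg QD with breakfast for 6 days, then fasted 1 h before dosing. Plasma sampled pre-dose to 168 h, LC-MS/MS (1.00–750 ng/mL). Noncompartmental PK; mixed-effects geometric LSM ratios, 90% CIs.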
# [5] = Biopharmaceutical classification system; assay type: physicochemical; conditions: based on low aqueous solubility and high in vitro permeability
# [6] = In vitro aqueous solubility in buffer systems across pH 1 to 6.8; assay type: physicochemical; conditions: 37 °C, thermodynamic from solid
# [7] = test system: colorectal adenocarcinoma‐2 cell; conditions: colorectal adenocarcinoma-2 cells; cited from earlier work
# [8] = healthy Chinese subjects, fruquintinib 4 mg, cited from earlier work
# [9] = healthy subjects, cited from earlier work
# [10] = Clinical mass balance study with radiolabelled fruquintinib; assay type: in vivo, human; conditions: single 5 mg dose in humans; inferred from metabolic profile
# [11] = ref Takeda data on file, cited from earlier work
# [12] = clinical dose of 5 mg; cited from earlier work
smiles,measurement,setting,value
CNC(=O)c1c(C)oc2cc(Oc3ncnc4cc(OC)c(OC)cc34)ccc12 [Fruquintinib],relation of AEs to fruquintinib,[1]; all five AEs,not related
same,severity of AEs,[1]; all five AEs,mild
same,subjects reporting AEs,"[1]; four of 14 subjects, five AEs, all treatment periods",29%
same,"changes in chemistry, hematology, urinalysis and coagulation laboratory test results",[1]; over time during the study,no clinically significant changes
same,tolerability,[1]; with or without food or with rabeprazole,well tolerated
same,pKa,pKa,2.78
same,maximum-tolerated dose,[2],4 mg
same,dose recovered in feces,[3],30%
same,"unchanged fruquintinib in feces, of the administered dose",[3],5.34%
same,"unchanged fruquintinib in urine, of the administered dose",[3],0.50%
same,time after dosing at which peak concentrations were achieved,"[4]; fruquintinib 5 mg oral, under fed and fasted conditions",approximately 4 h
same,effects of food or rabeprazole on fruquintinib PK,"[4]; healthy subjects, fruquintinib 5 mg",No clinically relevant effects
same,Tmax,"[4]; human, plasma, oral",0.5 h
same,Tmax,"[4]; human, plasma, po, 5 mg",4 h
same,CL/F,"[4]; single oral fruquintinib 5 mg + rabeprazole 40 mg, fasted",15.6 (4.59) mL/min
same,CL/F,"[4]; single oral fruquintinib 5 mg, fasted (reference)",17.1 (5.22) mL/min
same,CL/F,"[4]; single oral fruquintinib 5 mg, fed (high-fat meal)",16.3 (4.32) mL/min
same,Tmax,"[4]; single oral fruquintinib 5 mg, fed (high-fat meal), median (minimum–maximum)",4.00 (2.00–6.00) h
same,biopharmaceutical classification system (BCS) class,[5],class 2
same,solubility at 48 h,"[6]; pH 1, simulated gastric fluid",130 µg/mL
same,solubility at 48 h,"[6]; pH 4.5, aqueous buffer",0.9 µg/mL
same,solubility at 48 h,"[6]; pH 6.8, aqueous buffer",0.9 µg/mL
same,apical-to-basolateral apparent permeability,[7],3e-05 cm/s
same,efflux ratio,[7],~1
same,effect of a high-fat meal on the PK of fruquintinib,[8],no clinically significant effect
same,least squares GMR (90% CI) for AUC0-inf,[8]; high-fat meal vs fasted,97.2% (94.0%–100.4%)
same,least squares GMR (90% CI) for Cmax,[8]; high-fat meal vs fasted,82.9% (76.7%–89.5%)
same,change in fruquintinib exposure,[9]; coadministration with a CYP3A inducer,decreased
same,change in fruquintinib AUC or Cmax,[9]; coadministration with a CYP3A inhibitor,no clinically meaningful change
same,fraction of the dose absorbed,[10],> 85%
same,time stable in simulated gastric fluids,[11]; simulated gastric fluids,at least 1 h
same,time stable in simulated intestinal fluids,[11]; simulated intestinal fluids,at least 3 h
CNC(=O)c1ccccc1Sc1ccc2c(/C=C/c3ccccn3)n[nH]c2c1 [axitinib],DDI (based on AUC) when combined with rabeprazole,[12],no clinically meaningful DDI
same,food effect,[12],no clinically meaningful food effect
